We go through 7 molecules from ChEMBL document CHEMBL1144051, “Structural considerations of NK109, an antitumor benzo[c]phenanthridine alkaloid” (J Nat Prod, 1999).

The subject of one data set is HeLa. Nature of the data set: Growth inhibition of human HeLa S3 cells after 72 hrs. The format is functional, cell-based. The procedure, abridged:
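HeLa S3 in Eagle's MEM with 10% calf serum and 60 µg/mL kanamycin, 37 °C, 5% CO2; seeded, grown 24 h, then exposed 72 h to compound diluted in 5% glucose at 0.01–10 µg/mL. Nuclei stained with methylene blue, cell number read at 660 nm; IC50 from growth rate relative to control.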

The nature of data set [1]: Dissociation constant, pKa of the compound. The format is physicochemical.
Data set [2] deals with Mus musculus. In words: Toxicity in mouse P388 cells xenografted CDF1 mouse assessed as decrease in body weight at 150 mg/kg, iv administered on day 1 after 30 days. It counts as organism-based. Details: dose 150 mg/kg, route intravenous. To be noted: in vivo, 720 h. The procedure, abridged: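 Female CDF1 mice, 6 weeks old, five per group, given P-388 cells iv (1 × 10^5 cells/body) on day 0, then a single tail-vein dose on day 1 in 5% glucose or EtOH–Cremophore (1:1) diluted in 5% glucose. Body weight tracked against untreated controls, reported as mean with s.e.mean.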

Data set [3] deals with Mus musculus. Nature of the data set: Toxicity against mouse P388 cells xenografted CDF1 mouse assessed as survival time at 150 mg/kg, iv. The format is organism-based. Details: dose 150 mg/kg, route intravenous. Conditions: in vivo. The procedure, abridged:
(§1)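 Female CDF1 mice, 6 weeks old, five per group, inoculated iv with P-388 leukemia cells (1 × 10^5 cells/body) on day 0; cells maintained by ip passage in DBA/2 mice. Single tail-vein injection on day 1 (0.1 mL per 10 g), vehicle 5% glucose or EtOH–Cremophore (1:1) diluted in 5% glucose. Followed 30 days; T/C (%) from median survival time, treated versus control.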

The subject of data set [4] is P388. Nature of the data set: Antitumor activity against mouse P388 cells xenografted CDF1 mouse at 150 mg/kg, iv administered on day 1 after 30 days relative to control. The format is functional. The method in brief:
as §1

For data set [5], the system named is Mus musculus. In words: Toxicity against mouse P388 cells xenografted CDF1 mouse assessed as survival time at 50 mg/kg, iv. The format is organism-based. Details: dose 50 mg/kg, route intravenous. Conditions: in vivo. The method in brief: as §1
In data set [6] the test system is P388. Nature of the data set: Antitumor activity against mouse P388 cells xenografted CDF1 mouse at 75 mg/kg, iv administered on day 1 after 30 days relative to control. It counts as functional. The procedure, abridged: as §1
In data set [7] the test system is P388. Nature of the data set: Antitumor activity against mouse P388 cells xenografted CDF1 mouse at 50 mg/kg, iv administered on day 1 after 30 days relative to control. It counts as functional. The method in brief: as §1
The subject of data set [8] is Mus musculus. Nature of the data set: Toxicity against mouse P388 cells xenografted CDF1 mouse assessed as survival time at 75 mg/kg, iv. Set-up: dose 75 mg/kg, route intravenous. It counts as organism-based. To be noted: in vivo. The method in brief:
as §1

The subject of data set [9] is P388. In words: Antitumor activity against mouse P388 cells xenografted CDF1 mouse at 6.25 mg/kg, iv administered on day 1 after 30 days relative to control. The format is functional. The method in brief: as §1
In data set [10] the test system is Mus musculus. In words: Toxicity against mouse P388 cells xenografted CDF1 mouse assessed as survival time at 12.5 mg/kg, iv. It counts as organism-based. Details: dose 12.5 mg/kg, route intravenous. To be noted: in vivo. The procedure, abridged: as §1
The test system of data set [11] is P388. In words: Antitumor activity against mouse P388 cells xenografted CDF1 mouse at 25 mg/kg, iv administered on day 1 after 30 days relative to control. The format is functional. The method in brief: as §1
The subject of data set [12] is Mus musculus. Nature of the data set: Toxicity against mouse P388 cells xenografted CDF1 mouse assessed as survival time at 6.25 mg/kg, iv. The format is organism-based. Details: dose 6.25 mg/kg, route intravenous. Conditions: in vivo. The procedure, abridged: as §1
In data set [13] the test system is Mus musculus. In words: Toxicity against mouse P388 cells xenografted CDF1 mouse assessed as survival time at 25 mg/kg, iv. The format is organism-based. Details: dose 25 mg/kg, route intravenous. Conditions: in vivo. The procedure, abridged:
as §1

Data set [14] concerns P388. Nature of the data set: Antitumor activity against mouse P388 cells xenografted CDF1 mouse at 12.5 mg/kg, iv administered on day 1 after 30 days relative to control. It counts as functional. The method in brief:
as §1

Each structure is given as a SMILES string. Values after ≈ are worked out from the molar mass of the structure shown.

What is called IC50 is the concentration needed to halve the response being measured. Read a low IC50 as greater potency in that assay. `COc1ccc2c(c1O)CN(C)c1c-2ccc2cc3c(cc12)OCO3` returned an IC50 with HeLa of 16.2 µg/mL (≈ 48.3 µM).

Broadly, the pKa is the negative logarithm of the acid dissociation constant. Read a low pKa as a stronger acid or weaker base. The term T/C denotes the result in the treated group divided by that in the control group, in per cent. In turn, `COc1ccc2c(c[n+](C)c3c4cc5c(cc4ccc23)OCO5)c1O.O.O.O=S(=O)([O-])O` gave a pKa in [1] of 5.3. Also, in the data set with Mus musculus [2], the Activity result is “Toxic”. Moreover, the MSD with Mus musculus [3] worked out at 23.5 days; in the data set on Mus musculus [5] it was 13.2 days; with Mus musculus [8] it was 14.3 days. The same molecule came in with an IC50 in the data set with HeLa of 0.08 µg/mL. Also, the T/C in the data set on P388 [4] worked out at 261%; with P388 [6] it was 159%; with P388 [7], 147%.

With `COc1ccc2c(c[n+](C)c3c4cc5c(cc4ccc23)OCO5)c1OC.[Cl-]` [CHELERYTHRINE CHLORIDE], the values for the T/C in the data set with P388 [9], with P388 [11] and in the data set with P388 [14] were 111%, 12% and 111%, respectively. The MSD is 10 days in the data set with Mus musculus [10], 10 days in the data set on Mus musculus [12] and 1.1 days in the data set with Mus musculus [13]. In the data set with HeLa, this molecule came in with an IC50 of 1.24 µg/mL.

`COc1c(O)ccc2c1c[n+](C)c1c3cc4c(cc3ccc21)OCO4.[Cl-]` [FAGARIDINE HYDROCHLORIDE] showed an IC50 with HeLa of 3.99 µg/mL.

Consider `COc1cc2c(ccc3c4cc(OC)c(OC)cc4c[n+](C)c23)cc1O.[Cl-]` [FAGARONINE], for which the T/C with P388 [11] was 102%; in the data set with P388 [6], 14%; in the data set on P388 [7], 102%. Besides, in the data set with HeLa, the IC50 is 0.39 µg/mL. Moreover, the MSD in the data set with Mus musculus [5] turned out to be 9.5 days; with Mus musculus [8], 1.3 days; in the data set on Mus musculus [13], 9.5 days.

For the molecule `COc1cc2c[n+](C)c3c4cc5c(cc4ccc3c2cc1OC)OCO5.[Cl-]` [NITIDINE CHLORIDE], the T/C amounted to 108% in the data set on P388 [11], 46% in the data set with P388 [6] and 102% in the data set with P388 [7]. In addition, the IC50 in the data set with HeLa came out at 0.05 µg/mL. Also, the results for the MSD with Mus musculus [5], in the data set on Mus musculus [8] and with Mus musculus [13] were 9.5 days, 4.3 days and 10 days, respectively.

For the molecule `C[n+]1cc2c3c(ccc2c2ccc4cc5c(cc4c21)OCO5)OCO3.[Cl-]` [SANGUINARIUM CHLORIDE], the MSD with Mus musculus [10] stood at 9.5 days; in the data set with Mus musculus [5], 1.1 days; in the data set with Mus musculus [13], 2.3 days. In addition, the T/C is reported as 25% in the data set with P388 [11], 12% with P388 [7] and 102% with P388 [14]. In addition, the IC50 with HeLa stood at 0.16 µg/mL.
